Screening results: PubChem, several laboratories
A selection: hits, their analogues and other compounds. The true share with any hit is near 2.3%.
TRPC4 act: TRPC4 (mouse) channel activation; Q9QUQ5; HEK293 TRPC4beta/mu-opioid, Fluo4 calcium fluorescence; active compounds read high; B-score at 10 µM; actives 0.49% (n = 310,000); AID 2237;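 active means B-score above 5 SD of library B-scores, and initial fluorescence ratio not above library mean plus 5 SD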;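 further: positive B-score marks a calcium rise read as TRPC4 activation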
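Technique: kinetic Fluo4 calcium fluorescence; Test system: TRPC4beta and mu-opioid receptor HEK293 stable cells; Measure: B-scored integrated calcium fluorescence ratio; Benchmarks: low control buffer alone, high control maximal DAMGO; Schedule: 45 min room-temperature Fluo4 loading, 110 s read.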
DNA FID counter: fluorescent intercalator displacement, NS3 helicase counter-screen; DNA fluorescent intercalator displacement, fluorescence; inhibition, % at 7.9 µM; actives 0.17% (n = 290,000); AID 1845; in the data active means inhibition above about 37%;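 further: higher means more ethidium bromide displaced from hairpin DNA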
TRPC6 activator: activators of mouse TRPC6 channel | Q61143 | HEK293-TRPC6 membrane potential dye fluorescence; active compounds read high | B-score at 10 µM | actives 0.13% (n = 310,000);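 active means B-score of the integrated fluorescence ratio above library mean plus 3 SD, and starting fluorescence ratio within library mean plus 5 SD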;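 further: higher score means more depolarization so channel activation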
Target sequence (Q61143 whole entry, looked up): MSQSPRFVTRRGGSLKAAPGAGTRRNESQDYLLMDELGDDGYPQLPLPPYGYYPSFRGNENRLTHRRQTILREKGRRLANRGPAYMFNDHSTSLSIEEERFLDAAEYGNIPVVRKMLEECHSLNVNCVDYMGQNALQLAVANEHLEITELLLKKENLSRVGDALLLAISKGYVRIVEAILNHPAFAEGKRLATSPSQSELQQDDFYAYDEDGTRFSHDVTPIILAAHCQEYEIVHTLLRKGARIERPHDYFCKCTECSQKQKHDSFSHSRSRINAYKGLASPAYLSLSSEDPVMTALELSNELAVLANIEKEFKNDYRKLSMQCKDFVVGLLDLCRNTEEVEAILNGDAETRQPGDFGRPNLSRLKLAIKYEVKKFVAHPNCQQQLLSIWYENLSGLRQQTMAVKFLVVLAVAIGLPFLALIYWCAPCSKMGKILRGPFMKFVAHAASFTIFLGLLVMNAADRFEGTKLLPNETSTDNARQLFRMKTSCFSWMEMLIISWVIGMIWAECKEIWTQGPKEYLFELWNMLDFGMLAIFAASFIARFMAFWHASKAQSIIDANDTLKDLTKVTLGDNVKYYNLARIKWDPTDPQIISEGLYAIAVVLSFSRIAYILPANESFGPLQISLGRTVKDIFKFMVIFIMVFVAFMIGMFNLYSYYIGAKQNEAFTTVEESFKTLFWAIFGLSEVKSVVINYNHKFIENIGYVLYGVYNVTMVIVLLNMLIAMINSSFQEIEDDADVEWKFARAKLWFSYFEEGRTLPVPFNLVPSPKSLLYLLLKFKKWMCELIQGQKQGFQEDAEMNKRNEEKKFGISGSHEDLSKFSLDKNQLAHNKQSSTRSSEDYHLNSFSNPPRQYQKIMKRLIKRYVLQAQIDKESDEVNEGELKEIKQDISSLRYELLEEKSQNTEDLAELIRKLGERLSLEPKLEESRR
TRPC4 block: TRPC4 (mouse) channel inhibition; HEK293 TRPC4beta/mu-opioid, DAMGO-evoked Fluo4 calcium flux; active compounds read low; B-score at 10 µM; actives 0.39% (n = 300,000);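 active means B-score over 3 SD under the library average, no early fluorescence shift, positive overall ratio signal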
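Assay system: Stable TRPC4beta/mu-opioid receptor HEK293 cells | Reagent: DAMGO in two steps, submaximal then maximal | Compound dosing: Single concentration per test compound | Signal: Fluo4 Ca2+ flux fluorescence | Evaluation: Per-well B score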
TRPC4 potent: allosterically enhances the mouse TRPC4 cation channel; actives 0.42% (n = 310,000); Q9QUQ5; HEK293 TRPC4beta/mu-opioid, DAMGO EC20, Fluo-4 Ca2+ flux; active compounds read high; AID 2227; B-score at 10 µM;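 active means B-score of calcium response area above 5 SD of library B-scores, with initial fluorescence ratio within 5 SD of library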
TRPC6 inh: mouse TRPC6 channel inhibition. Q61143. HEK293-TRPC6, membrane potential dye, ACh-evoked depolarization; active compounds read low. B-score at 10 µM. actives 1.1% (n = 310,000). AID 2553;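 active means B-score under library mean minus 3 SD, initial fluorescence not abnormally high, positive integrated signal ratio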;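 further: B-score derived from integrated fluorescence ratio over the kinetic read; more negative B-score means stronger inhibition of depolarization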
TRPC4 spec 2: second selectivity test of TRPC6 inhibitors: effect on mouse TRPC4. shares compounds with TRPC6 inh. actives 42% (n = 920). inhibition, % at 10 µM. HEK293 TRPC4/MOR, membrane potential dye fluorescence; channel activated by saturating DAMGO dose. AID 2776;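 active means compounds whose fluorescence signal differed from control wells by over 3 SD, either direction, in both duplicate plates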
TRPC4 spec: selectivity of TRPC6 inhibitors: effect on mouse TRPC4 | activity change, negative = inhibition, % at 10 µM | HEK293 TRPC4/mu-opioid, membrane potential fluorescence | shares compounds with TRPC6 inh | actives 61% (n = 920) | AID 2777;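 active means rise or fall in signal beyond 3 SD of buffer-only wells in both replicate plates, either sign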;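 further: integrated kinetic ratio of fluorescence range over baseline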
HEK293 MPD ctr 2-1: parental HEK293 nonspecific activity of TRPC6 inhibitors, second screen; signal change vs control, % at 10 µM; actives 31% (n = 920); shares compounds with TRPC6 inh; parental HEK293 membrane potential dye fluorescence; maximal acetylcholine challenge after compound addition;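 active means membrane potential signal moving either way by over 3 SD of the maximum-effect control, in both duplicate plates, meaning non-specific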
HEK293 MPD ctr-1: counter-screen for TRPC6 inhibitors: effect in parental HEK293 cells; shares compounds with TRPC6 inh; parental HEK293 membrane potential dye fluorescence; membrane potential signal change, % at 10 µM; actives 60% (n = 920); AID 2780;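 active means membrane potential signal shifting up or down by more than 3 SD of buffer-only wells, on both duplicate plates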
HEK293 MPD ctr-2: checks TRPC6 modulator effects in parental HEK293 cells; shares compounds with TRPC6 inh; membrane potential signal change, % at 10 µM; AID 488924; actives 51% (n = 2,400); membrane potential dye fluorescence;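 active means membrane potential signal moves up or down beyond 5 SD from buffer-only wells, on both duplicate plates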
HEK293 MPD ctr 2-2: second check of TRPC6 modulator effects in parental HEK293 cells; AID 488926; inhibition, % at 10 µM; actives 14% (n = 2,400); membrane potential dye fluorescence; after compound, maximal acetylcholine stimulation; shares compounds with TRPC6 inh;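 active means membrane potential signal drops by more than 5 SD from the mean control signal, in both duplicate plates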
TRPC4 ctr mod: selectivity of TRPC6 modulators against mouse TRPC4; shares compounds with TRPC6 inh; HEK293 TRPC4/mu-opioid, membrane potential fluorescence; percent change from control (negative = decrease, positive = increase), % at 10 µM; actives 69% (n = 2,400);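 active means membrane potential signal moved up or down beyond 5 SD of buffer control wells, in both duplicate plates, actives on both sides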
TRPC4/MOR inh 2: mouse TRPC4 off-target activity of TRPC6 modulators, second screen; shares compounds with TRPC6 inh; actives 55% (n = 2,400); inhibition, % at 10 µM; AID 488928; HEK293 TRPC4/mu-opioid, membrane potential dye fluorescence; stimulated with maximal-effect DAMGO;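 active means drop in membrane potential signal beyond 5 SD of the control wells in both duplicate plates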;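 further: TRPC4 counter screen for TRPC6 hits run under conditions tuned for TRPC6 not TRPC4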
TRPC6 inh conf: mouse TRPC6 inhibitor confirmation; shares compounds with TRPC6 inh; HEK293-TRPC6, membrane potential dye, ACh-evoked depolarization; inhibition, % at 10 µM; actives 43% (n = 3,300);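 active means fluorescence ratio falls more than 5 SD below the full-stimulation control mean, in both duplicate runs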;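 further: integrated fluorescence ratio of peak minus minimum over baseline after agonist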
TRPC6 act confirm: mouse TRPC6 activator confirmation | activation, % at 10 µM | AID 488961 | HEK293-TRPC6 membrane potential dye fluorescence, FDSS | actives 11% (n = 2,800) | shares compounds with TRPC6 inh;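 active means ratio signal rise beyond 5 SD above unstimulated control wells' mean, seen in both duplicate runs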
A number is an active result; n = inactive; x = no result given.

SMILES | TRPC4 act | DNA FID counter | TRPC6 activator | TRPC4 block | TRPC4 potent | TRPC6 inh | HEK293 MPD ctr-2 | HEK293 MPD ctr 2-2 | TRPC4 ctr mod | TRPC4/MOR inh 2 | TRPC6 inh conf | TRPC6 act confirm | others
O=[N+]([O-])c1ccc(NC2CCN(Cc3ccccc3)CC2)c([N+](=O)[O-])c1 | n | n | n | n | n | -6.71 | -90.0% | n | -17.0% | 52.5% | n | n
O=C(/C=C/c1cn(CC(O)CN2CCCCCC2)c2ccccc12)c1cccs1 (configuration not stated) | n | n | n | n | n | -6.1 | 652% | n | -21% | 88% | 62% | n
CCCc1cc(=O)oc2c(C)c(OCC(=O)N3CCC[C@@H]3C(=O)O)ccc12 | n | n | n | n | n | n | x | x | x | x | x | x
O=C(NCCCO)c1cc2c([nH]c3ccccc32)c(-c2ccccc2)n1 | n | n | n | n | n | n | x | x | x | x | x | x
COc1ccccc1S(=O)(=O)Cc1ccc(C(=O)NC2CC2)o1 | n | n | n | n | n | n | x | x | x | x | x | x
CC(C)(C)C(=O)Nc1sc(-c2ccccc2)cc1C(=O)O | n | n | n | n | n | n | x | x | x | x | x | x
CC1CCCCN1CC(=O)Nc1ccc(N2CCCCCC2)cc1 (configuration not stated) | n | n | n | n | n | -5.4 | n | n | -12% | 32% | 40% | n
Cc1cc(C)n(-c2nc(NCCN(C)C)c3c4c(sc3n2)COC(C)(C)C4)n1 | n | n | n | n | n | -5.4 | n | n | -13% | 44% | n | n
CCc1ccc(C(=O)C[n+]2cccc3cc(OC)ccc32)cc1 | n | n | n | n | n | n | x | x | x | x | x | x
Cc1cc(OCC(=O)N2CCCC2)ccc1Cl | n | n | n | n | n | n | x | x | x | x | x | x
O=C(c1ccc([N+](=O)[O-])cc1)N(Cc1ccccc1)c1ccccn1 | n | n | n | n | n | -5.7 | 144% | n | 38% | n | n | x
Cc1ccc(S(=O)(=O)N2CCN(C(=O)c3ccc4c(c3)OCO4)CC2)cc1 | n | n | n | n | n | n | x | x | x | x | x | x
COc1ccc(/C=N/n2c(-c3n[nH]c4c3CCC4)n[nH]c2=S)cc1 | n | n | n | n | n | -5.01 | n | n | n | n | n | x
COc1ccc(-n2c(SCC(=O)O)nc3sc4c(c3c2=O)CCCC4)cc1 | n | n | n | n | n | n | x | x | x | x | x | x
CCN(CC)c1ccc(C=C2C(=O)OC(C)(C(C)(C)C)OC2=O)cc1 (configuration not stated) | n | x | 46.3 | n | n | n | n | n | 102.5% | n | n | n
O=C(C[n+]1cc2ccccc2c2ccccc21)c1ccccc1 | 49 | n | n | -7 | n | -9.8 | x | x | x | x | n | n | TRPC4 spec 2=33%;TRPC4 spec=0.9%;HEK293 MPD ctr 2-1=n;HEK293 MPD ctr-1=-486%
COCCN(C(=O)CSc1n[nH]c(-c2ccccc2)n1)c1c(N)n(Cc2ccccc2)c(=O)[nH]c1=O | n | x | n | n | n | n | x | x | x | x | x | x
CCCCN(C)C(=S)Nc1ccc2nc(N3CCN(CC)CC3)cc(C)c2c1 | n | n | n | n | n | n | x | x | x | x | x | x
CC(=O)Nc1cccc(NC(=O)C2CC(=O)N(CCc3ccc(F)cc3)C2)c1 (configuration not stated) | n | n | n | n | n | n | x | x | x | x | x | x
CC1CC(O)(CC(O)(c2ccccc2)c2ccccc2)C(C)CN1C (configuration not stated) | n | n | n | n | n | n | x | x | x | x | x | x
CC(OC(=O)C1=COCCO1)C(=O)Nc1ccc(Cl)cn1 (configuration not stated) | n | x | n | n | n | n | x | x | x | x | x | x
O=[N+]([O-])c1ccc2nc(SCc3cn4cc(Cl)ccc4n3)[nH]c2c1 | n | n | n | n | n | -5.43 | n | n | n | n | n | n
O=C1CN(C(=O)/C=C/c2cccc(Cl)c2)c2ccccc2N1 | n | n | n | n | n | -6.7 | x | x | x | x | n | n | TRPC4 spec 2=n;TRPC4 spec=n;HEK293 MPD ctr 2-1=n;HEK293 MPD ctr-1=n
Cc1ccccc1Cn1c(=N)n(CC(O)c2ccco2)c2ccccc21 (configuration not stated) | n | n | n | -6 | n | -5.25 | 143.0% | n | 49.0% | 99.0% | 48.0% | x
Cc1ccc(C(=O)Nc2cccc(C(=O)N/N=C/c3ccc(F)cc3)c2)cc1 | n | n | n | n | n | -6 | n | n | n | n | n | n
CCN(CC)CCOC(=O)C1(c2ccccc2)CCCC1 | n | n | n | n | n | -9.16 | x | x | x | x | 74.3% | x | TRPC4 spec 2=n;TRPC4 spec=16.5%;HEK293 MPD ctr 2-1=-2.5%;HEK293 MPD ctr-1=15.2%
CCn1c(SCc2ccccc2)nc2c1c(=O)[nH]c(=O)n2C | n | n | n | n | n | n | x | x | x | x | x | x
CN(C(=O)CCN1C(=O)S/C(=C\c2ccccc2)C1=O)C1CCS(=O)(=O)C1 (configuration not stated) | n | n | n | n | n | n | x | x | x | x | x | x
C[n+]1c2n(c3ccccc31)N=C(c1ccc(Cl)cc1)CS2 | n | n | n | n | n | n | x | x | x | x | x | x
